Source: PubChem BioAssay
ADAM17 inh = ADAM17 inhibitors, primary screen, biochemical, QFRET. recombinant ADAM17, EDANS/DABCYL FRET peptide cleavage. inhibition, % at 6.95 µM. actives 0.83% (n = 370,000). AID 720648, 2013;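 active = inhibition above the mean of compounds lying between control limits plus 3 SD, set per campaign, cut at about 8.5% in these data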;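 note: 0% = DMSO-only wells as the low control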
Target sequence (P78536 215-824 limits assumed): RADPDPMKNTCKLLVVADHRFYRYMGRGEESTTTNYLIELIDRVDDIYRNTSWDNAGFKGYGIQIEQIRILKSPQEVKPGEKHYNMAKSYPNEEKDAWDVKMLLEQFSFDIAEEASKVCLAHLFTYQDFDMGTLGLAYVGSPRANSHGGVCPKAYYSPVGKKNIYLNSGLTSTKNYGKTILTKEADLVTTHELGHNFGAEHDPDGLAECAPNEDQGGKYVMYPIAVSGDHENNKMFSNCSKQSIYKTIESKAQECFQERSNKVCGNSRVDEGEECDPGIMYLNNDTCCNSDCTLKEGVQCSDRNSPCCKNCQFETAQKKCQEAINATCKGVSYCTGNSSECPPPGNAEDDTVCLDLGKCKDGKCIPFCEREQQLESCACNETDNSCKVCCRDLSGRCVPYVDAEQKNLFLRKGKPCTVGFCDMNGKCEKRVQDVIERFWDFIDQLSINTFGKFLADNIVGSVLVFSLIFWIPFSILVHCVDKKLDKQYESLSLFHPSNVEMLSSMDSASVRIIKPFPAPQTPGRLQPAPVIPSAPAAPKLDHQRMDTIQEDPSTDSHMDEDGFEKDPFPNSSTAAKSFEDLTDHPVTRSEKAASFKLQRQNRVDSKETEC
CaV13 FRET inh = Disruptors of the CACNA1D IQ motif to Ca2+-dependent inactivation inhibitor domain association, primary screening, Förster resonance energy transfer in intact living …; HEK cells, CFP/YFP FRET ICDI-IQ, plate reader, 10 min; percent FRET-ratio fall versus neutral wells; inhibition, % at 12.3 µM; actives 0.098% (n = 340,000); AID 743397;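 active = mean replicate inhibition of at least 30% and at least 1% of replicates passing that level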;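 note: 0% = median of the neutral control wells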
CendR NRP1 mod = modulators of CendR peptide binding to NRP-1, primary screen, biochemical, fluorescence polarization, uHTS | actives 0.85% (n = 360,000) | Neuropilin-1 (Homo sapiens), O14786 | inhibition, % at 25 µM | FAM-RPARPAR peptide binding to NRP-1;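 active = inhibition or corrected inhibition above about 18%, plus a signal ratio from 0.5 to 1.5, limit read from the data, passing the limit was not always enough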
ADAM10 inh = human ADAM10 inhibitors, primary screen, biochemical, QFRET, HTS; recombinant ADAM10, EDANS/DABCYL FRET peptide cleavage, 3 h; inhibition, % at 7 µM; Disintegrin and metalloproteinase domain-containing protein 10 (Homo sapiens), O14672; actives 0.62% (n = 370,000);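 active = inhibition above a per-campaign cutoff equal to the mean of compounds falling between control-based bounds plus 3 SD, cut at about 20% in these data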;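 note: 0% = DMSO wells while the 100% control is not disclosed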
Arrestin-AP2 inh = inhibitors of beta-arrestin/AP2 binding, primary screen, biochemical, GPCR trafficking, flow cytometry; beta-arrestin 1 C-terminal peptide binding to AP2 beta2-adaptin appendage (human); inhibition, % at 10 µM; FITC-arrestin peptide / GST-AP2 beads; AP2 beta2 appendage carries R879A mutation; actives 0.31% (n = 340,000);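 active = inhibition above a set limit, near 3 SD of compounds lacking own fluorescence, cut at about 54% in these data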;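 note: plate controls were DMSO wells for no effect and 5 µM unlabelled arrestin peptide for full effect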
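Material – GST-tagged AP2 beta2-adaptin appendage (R879A) on 4 µm glutathione beads · Probe or stimulus – fluorescein-tagged arrestin peptide at 50 nM final · Timing – 12 min plus 1 h, RT · Detection – bead flow cytometry, FITC channel · Read-out basis – inhibition as reduced fluorescein signal on beads, percent · Medium – PBS plus Tween 20 (0.05%) and BSA (0.1%)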
FAS TE block = FAS thioesterase domain inhibitors, primary screen, biochemical, fluorescence intensity, uHTS; inhibition, % at 15 µM; actives 0.67% (n = 360,000); recombinant FAS-TE, OMFH fluorogenic substrate, fluorescence endpoint;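 active = compounds whose normalised, plate-corrected inhibition of enzyme fluorescence in the single-dose primary screen is 50% or more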;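 note: 0% = DMSO with enzyme and 100% = substrate without enzyme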
ADAM10 confirm = human ADAM10 inhibitors, confirmation, biochemical, QFRET, triplicate; ADAM10 QFRET peptide cleavage, EDANS fluorescence; shares compounds with ADAM10 inh; AID 743208, 2013; inhibition, % at 6.95 µM; actives 1% (n = 2,100);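 active = inhibition above about 20% chosen separately for each screening run, limit read from the data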;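 note: 0% = DMSO wells and 100% = marimastat wells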
ADAM17 counter = ADAM17 inhibitors, counter-screen for ADAM10 exosite inhibitor project, biochemical, QFRET, high throughput; shares compounds with ADAM10 inh; ADAM17 QFRET peptide cleavage, EDANS fluorescence; inhibition, % at 6.95 µM; actives 0.5% (n = 2,100); AID 743214, 2013;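 active = mean triplicate inhibition above the solvent-only control wells' mean plus 3 SD, cut at about 12% in these data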;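 note: 0% = DMSO wells and 100% = marimastat wells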
ADAM10 counter = ADAM10 inhibitors, counter-screen for ADAM17 exosite inhibitor project, biochemical, FRET, human ADAM10. shares compounds with ADAM17 inh. recombinant ADAM10, EDANS/DABCYL FRET peptide cleavage, 3 h. inhibition, % at 6.95 µM. actives 47% (n = 2,900). AID 743256, 2014;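 active = mean inhibition over the triplicate runs exceeds the activity threshold set in the earlier primary screen, cut at about 20% in these data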;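 note: 0% = DMSO wells and 100% = marimastat wells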
ADAM17 confirm = ADAM17 inhibitors, hit retest, confirmation, biochemical, QFRET peptide cleavage; shares compounds with ADAM17 inh; recombinant ADAM17, EDANS/DABCYL QFRET peptide cleavage; inhibition, % at 6.95 µM; actives 65% (n = 2,900); AID 743257, 2014;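 active = mean inhibition across replicates above the hit cutoff set in the primary screen, cut at about 8.5% in these data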;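 note: 0% = DMSO wells and 100% = marimastat wells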
* = called active by the depositor; . = not tested or not shown. Hits are enriched below; roughly 2.9% of the tested compounds scored in any of these assays.

SMILES | ADAM17 inh | CaV13 FRET inh | CendR NRP1 mod | ADAM10 inh | Arrestin-AP2 inh | FAS TE block | ADAM10 confirm | ADAM17 counter | ADAM10 counter | ADAM17 confirm
CN(Cc1ccccc1)c1ccc(C(CC(N)=O)NC(=O)c2ccc(Br)cc2)cc1[N+](=O)[O-] (centres undefined) | 15.4* | -9.0 | 1.1 | 38.1* | 20.2 | 20.1 | 6.1 | 1.5 | 21.1* | 12.8*
CC(C)CCN1CC(O)=C(c2nc3ccccc3[nH]2)C1=N | -0.9 | -2.9 | -4.4 | 6.0 | 1.7 | -1.0 | . | . | . | .
CC(C)(C)S(=O)N1Cc2cc(C(=O)NCC(F)(F)F)nc(-c3cccc(-c4cccc(F)c4)c3)c2[C@@H]1CCO (some centres undefined) | 14.6* | -4.6 | -14.9 | 27.5* | . | 16.6 | -0.5 | 0.4 | 10.6 | 5.9
CCOC(=O)C1=C(Nc2ccc(OC)cc2)C(N)=NC1=N | -2.7 | -3.9 | -10.7 | -10.9 | . | -10.5 | . | . | . | .
Cc1oc2c(cc(NS(=O)(=O)c3cccs3)c3ccccc32)c1C(=O)OC(C)C | 9.7* | . | -12.8 | 23.6* | 23.2 | 19.3 | 6.2 | 2.5 | 37.7* | 14.4*
Cc1cccc(NS(=O)(=O)c2cc(C(=O)NCCC3=CCCCC3)ccc2Cl)c1 | 8.7* | -9.7 | -7.8 | 21.1* | 7.8 | 27.2 | 5.7 | 2.4 | 21.4* | 11.7*
CC(C)[C@@H](C)/C=C/[C@@H](C)[C@H]1CC[C@@H]2[C@]1(C)CCC1[C@]23C=C[C@]2(C[C@@H](O)CC[C@]12C)N(c1ccc(Br)cn1)O3 (some centres undefined) | 3.4 | -9.0 | . | 2.6 | . | . | . | . | . | .
O=C(CNc1cccc(S(=O)(=O)N2CCCCC2)c1)Nc1ccc(C(F)(F)F)cc1 | 10.2* | -9.5 | 15.4 | 27.8* | . | 14.3 | 3.1 | 1.4 | 12.9 | 7.3
Fc1ccc(-c2ccc3c(n2)CCCN3Cc2ccccc2C(F)(F)F)cc1 | -7.2 | -7.0 | . | -34.4 | . | . | . | . | . | .
CCCCC[C@@H](C)N1C[C@H](COCc2ccccc2)Oc2cc(N3CC[C@@H](O)C3)ccc2S1(=O)=O | 9.9* | -8.4 | -1.6 | 22.2* | . | 21.2 | 9.8 | 3.7 | 39.7* | 24.1*
CCCCC[C@@H](C)N1C[C@@H](COCc2ccccc2)Oc2cc(N3CCC[C@H]3C(N)=O)ccc2S1(=O)=O | 15.5* | -16.9 | -6.2 | 27.8* | . | 18.5 | 9.6 | 2.8 | 22.5* | 14.0*
CC(C)(C)OC(=O)NCc1ccc(CNC(=O)c2[nH]cnc2C(=O)N[C@@H](Cc2ccccc2)C(=O)OC(C)(C)C)cc1 | 14.3* | -5.7 | 15.7 | 41.7* | -9.8 | 17.5 | 12.2 | 3.3 | 55.7* | 27.0*
CC(=O)Nc1ccc(-c2noc(-c3csc([C@@H]4C[C@H](O)[C@@H](CO)O4)n3)n2)cc1 | -5.2 | -11.1 | -4.9 | -10.3 | . | -3.6 | . | . | . | .
Cc1ccc(NC(=O)c2nc[nH]c2C(=O)N[C@H](C)c2ccccc2)cc1 | 12.7* | -7.5 | 24.3 | 20.3* | 3.7 | 27.7 | 4.6 | 2.0 | 19.9* | 11.5*
Cc1ccc(NC(=O)CNC(=O)c2cccc(Cl)c2)nc1 | -3.2 | -6.3 | -2.6 | 3.7 | 25.8 | -3.4 | . | . | . | .
N#C/C(=C\c1ccccc1)C(=O)NNS(=O)(=O)c1cccc([N+](=O)[O-])c1 | 34.8* | -6.6 | -4.5 | 69.3* | 15.5 | -8.3 | 3.3 | 0.8 | 7.9 | 5.7
CC(=O)Nc1ccc(S(=O)(=O)NN=Cc2ccc(Cl)c(Cl)c2)cc1 | -3.8 | -6.0 | 9.8 | -6.9 | -4.4 | -1.9 | . | . | . | .
COc1ccc(-c2nc3c(C)cc(Br)cn3c2Cc2ccsc2)cc1OC | -4.9 | -3.6 | -10.9 | -10.2 | . | 16.6 | . | . | . | .
Cc1cc(N2CCNC[C@@H]2C)ccc1N1C[C@@H](C)O[C@@H](C)C1 | -4.4 | -1.3 | . | -2.7 | . | . | . | . | . | .
O=C(NCC1COc2ccccc2O1)c1cccc(S(=O)(=O)N2CCN(c3ccccc3)CC2)c1 (centres undefined) | 9.9* | -5.4 | -2.2 | 20.9* | -13.3 | 34.2 | 6.4 | 2.0 | 12.8 | 12.7*
C#CCN(C[C@@H]1[C@@H](OC(=O)NC2CC2)[C@@H](OC(=O)NC2CC2)Cn2c(=O)n(CCCCCC)c(=O)n21)S(=O)(=O)c1ccc(C)cc1 | 3.7 | -4.7 | 0.0 | 13.0 | . | 14.3 | . | . | . | .
O=C(NCC(F)(F)F)c1cc2c(c(-c3cccc(-c4ccccc4F)c3)n1)[C@@H](CCO)N(C(=O)CC1CC1)C2 | 10.5* | -6.8 | -11.0 | 19.9* | . | 15.0 | 2.1 | 0.4 | 13.4 | 10.7*
Nc1cc(Cl)ccc1Oc1ccc2ccccc2c1 | 16.8* | -7.0 | -4.0 | 29.0* | 13.1 | 29.3 | 9.2 | 3.0 | 11.8 | 11.7*
CCN(CC)c1ccc2c(Cl)c(Br)c(=O)oc2c1 | . | . | 120.9 | . | 4.2 | 12.0 | . | . | . | .
O=C(CC[C@H]1O[C@@H](n2ccc(=O)[nH]c2=O)[C@H](O)[C@@H]1O)N[C@H](Cc1ccccc1)C(=O)NCCCc1ccccc1 | 1.1 | -10.4 | 17.7 | 2.7 | . | -10.1 | . | . | . | .
SMILES | ADAM17 inh | CaV13 FRET inh | CendR NRP1 mod | ADAM10 inh | Arrestin-AP2 inh | FAS TE block | ADAM10 confirm | ADAM17 counter | ADAM10 counter | ADAM17 confirm
CCCc1nc2sc3c(c2c(=O)n1NC(=O)CCC(=O)OC)CCCC3 | 5.4 | -4.3 | -1.4 | 7.7 | -0.2 | -2.4 | . | . | . | .
COCCCn1cc(CN2CC(N3CCN(Cc4ccccc4F)CC3)CS2(=O)=O)nn1 (centres undefined) | 0.1 | . | -2.7 | -4.7 | . | -12.5 | . | . | . | .
NC(=O)COC(=O)c1cc([N+](=O)[O-])ccc1NCCO | -2.5 | 3.6 | -6.3 | 6.0 | 11.5 | 3.0 | . | . | . | .
CC(C)(C)NC(=O)C(c1ccc(-c2ccccc2)cc1)N(C[C@H]1CC[C@@H]([C@@H]2CC[C@H](CO)O2)O1)C(=O)c1ccc2ccccc2c1 (some centres undefined) | 10.3* | -3.0 | 5.3 | 21.2* | 1.9 | 15.8 | 3.2 | 0.7 | 16.0 | 10.1*
CC(C)(C)OC(=O)[C@H](Cc1ccccc1)NC(=O)c1nc[nH]c1C(=O)NCc1ccccc1 | 11.5* | -5.0 | 4.7 | 24.6* | -3.2 | 18.4 | 7.9 | 2.1 | 31.0* | 16.7*
Cc1ccc(S(=O)(=O)Nc2ccc3ccccc3c2)cc1 | 17.1* | -4.7 | 0.3 | 24.2* | 12.4 | 28.0 | 7.5 | 1.8 | 13.4 | 8.1
